# Test results reported in ChEMBL document CHEMBL3576833, “Design and Synthesis of Acetylenyl Benzamide Derivatives as Novel Glucokinase Activators for the Treatment of T2DM” (ACS Med Chem Lett, 2015).
# Columns and labels:
# [1] = biological target: T1, Hexokinase-4 (Homo sapiens, UniProt P35557); assay: Activation of recombinant human pancreatic glucokinase using 10 mM glucose as substrate by G6PDH coupled assay
# T1 sequence (P35557 whole entry): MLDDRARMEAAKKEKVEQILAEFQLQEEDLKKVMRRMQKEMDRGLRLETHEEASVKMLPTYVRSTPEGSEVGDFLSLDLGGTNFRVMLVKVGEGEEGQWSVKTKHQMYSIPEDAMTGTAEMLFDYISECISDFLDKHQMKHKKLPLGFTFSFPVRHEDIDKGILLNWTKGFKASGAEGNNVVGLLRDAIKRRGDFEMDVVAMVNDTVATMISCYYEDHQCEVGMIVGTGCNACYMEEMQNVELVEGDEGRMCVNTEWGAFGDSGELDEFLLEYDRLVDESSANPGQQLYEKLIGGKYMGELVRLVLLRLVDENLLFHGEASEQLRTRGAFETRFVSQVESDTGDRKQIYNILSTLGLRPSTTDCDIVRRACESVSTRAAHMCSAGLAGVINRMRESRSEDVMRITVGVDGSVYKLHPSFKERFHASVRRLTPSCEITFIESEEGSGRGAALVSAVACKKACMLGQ
# Summary of the method: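 Recombinant human pancreatic glucokinase, with glucose at 10 mM. Activity was read as the increase in GK enzyme activity. EC50, Vmax and S0.5 were derived from this. Values are means of triplicate runs.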
# [2] = test system: Mus musculus; assay: Antidiabetic activity in C57BL/6 mouse assessed as reduction of blood glucose AUC at 50 mg/kg, po administered 30 mins prior to glucose challenge measured over 180 mins by OGTT relative to vehicle-treated control; assay type: functional; parameters: scale not given: the % may be the effect or the level left
# Summary of the method: (§1)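 Oral glucose tolerance test in C57BL/6J mice with oral dosing. Blood glucose was followed after the glucose challenge, and the result was expressed as the % reduction in blood glucose AUC.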
# [3] = test system: Mus musculus; assay: Antidiabetic activity in C57BL/6 mouse assessed as reduction of blood glucose AUC at 30 mg/kg, po administered 30 mins prior to glucose challenge measured over 180 mins by OGTT relative to vehicle-treated control; assay type: functional; parameters: scale not given: the % may be the effect or the level left; summary of the method: as §1
# [4] = Oral bioavailability in ICR mouse at 10 mg/kg; assay type: ADME, organism-based; conditions: in vivo
# [5] = Solubility of the compound at pH 7.4; assay type: physicochemical; conditions: buffer
# [6] = Volume of distribution at steady state in ICR mouse at 3 mg/kg, iv and 10 mg/kg, po; assay type: ADME, organism-based; conditions: in vivo, read-out: Vdss
# [7] = Elimination half life in ICR mouse at 3 mg/kg, iv and 10 mg/kg, po; assay type: ADME, organism-based; conditions: in vivo, read-out: beta t1/2 (converted)
# [8] = test system: Mus musculus; assay: Antidiabetic activity in C57BL/6J mouse assessed as blood glucose level at 30 mg/kg, po after 60 mins by fasted glucose tolerance test; assay type: functional
# Summary of the method: (§2)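 Fasted glucose tolerance test in C57BL/6J mice. Animals were fasted and dosed orally, with no glucose challenge. Blood glucose was measured at 60 min.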
# [9] = Clearance in ICR mouse at 3 mg/kg, iv and 10 mg/kg, po; assay type: ADME, organism-based; conditions: in vivo
# [10] = Apparent permeability of the compound by PAMPA; assay type: physicochemical
# [11] = test system: Mus musculus; assay: Toxicity in C57BL/6J mouse assessed as hypoglycemic effect at 30 mg/kg, po after 60 mins; assay type: organism-based; conditions: in vivo, 1 h; summary of the method: as §2
SMILES,EC50 [1],Activity [2],other results
COCC#Cc1cc(O[C@@H](C)COC)cc(C(=O)Nc2ccn(C)n2)c1,1870 nM,,
COC[C@H](C)Oc1cc(C#CCOC2CCCCO2)cc(C(=O)Nc2ccn(C)n2)c1 (stereo not given in full),6 nM,44.7%,
COC[C@H](C)Oc1cc(C#CCNc2ncccn2)cc(C(=O)Nc2ccn(C)n2)c1,301 nM,,
COC[C@H](C)Oc1cc(C#Cc2ccccc2OC)cc(C(=O)Nc2ccn(C)n2)c1,21 nM,,Activity [3]: 49.1%
COC[C@H](C)Oc1cc(C#Cc2ccc(N)cc2)cc(C(=O)Nc2ccn(C)n2)c1,34 nM,53.5%,
COC[C@H](C)Oc1cc(C#Cc2cccc(N)c2)cc(C(=O)Nc2ccn(C)n2)c1,27 nM,52.1%,bioavailability [4]: 49%; solubility [5]: 22.2 µM; Vd [6]: 1.44 L/kg; half-life [7]: 1.1 h; Activity [8]: >55 mg/dL; Activity [3]: 47.4%; clearance [9]: 43.2 mL/min/kg; Papp [10]: 3.43 ×10⁻⁶ cm/s; Activity [11]: Non-toxic
CCN(CC)c1cccc(C#Cc2cc(O[C@@H](C)COC)cc(C(=O)Nc3ccn(C)n3)c2)c1,163 nM,,
COC[C@H](C)Oc1cc(C#Cc2cccc(NCCN(C)C)c2)cc(C(=O)Nc2ccn(C)n2)c1,6 nM,,Activity [3]: 56%
COC[C@H](C)Oc1cc(C#Cc2cccc(NCCN3CCCCC3)c2)cc(C(=O)Nc2ccn(C)n2)c1,6 nM,54%,
COCCNc1cccc(C#Cc2cc(O[C@@H](C)COC)cc(C(=O)Nc3ccn(C)n3)c2)c1,39 nM,,Activity [3]: 41%
COC[C@H](C)Oc1cc(C#Cc2cccc(OC(C)C)c2)cc(C(=O)Nc2ccn(C)n2)c1,53 nM,,
COC[C@H](C)Oc1cc(C#Cc2cccc(OCC#N)c2)cc(C(=O)Nc2ccn(C)n2)c1,46 nM,,
COC[C@H](C)Oc1cc(C#Cc2cccc(OCCN3CCCC3)c2)cc(C(=O)Nc2ccn(C)n2)c1,6 nM,51.6%,
COC[C@H](C)Oc1cc(C#Cc2cccc(OCCN3CCCCC3)c2)cc(C(=O)Nc2ccn(C)n2)c1,7 nM,46%,
N[C@@H](CC(=O)N1CCn2c(nnc2C(F)(F)F)C1)Cc1cc(F)c(F)cc1F [SITAGLIPTIN],,,Activity [3]: 22.6%

# The remaining molecules from weak to strong by EC50 [1], led by results:
EC50 [1],SMILES,Activity [2],other results
7700 nM,COC[C@H](C)Oc1cc(C#CCN(C)C)cc(C(=O)Nc2ccn(C)n2)c1,,
39 nM,COC[C@H](C)Oc1cc(C#Cc2cccc(O)c2)cc(C(=O)Nc2ccn(C)n2)c1,,
37 nM,COC[C@H](C)Oc1cc(C#Cc2cccc(N(C)C)c2)cc(C(=O)Nc2ccn(C)n2)c1,43.7%,
30 nM,COC[C@H](C)Oc1cc(C#Cc2ccc3c(c2)OCO3)cc(C(=O)Nc2ccn(C)n2)c1,,
20 nM,COC[C@H](C)Oc1cc(C#Cc2cccc(NCCN3CCOCC3)c2)cc(C(=O)Nc2ccn(C)n2)c1,47.9%,
16 nM,COC[C@H](C)Oc1cc(C#Cc2cccc(OCCN3CCOCC3)c2)cc(C(=O)Nc2ccn(C)n2)c1,,
12 nM,COC[C@H](C)Oc1cc(C#Cc2ccc3[nH]ccc3c2)cc(C(=O)Nc2ccn(C)n2)c1,,
9 nM,COC[C@H](C)Oc1cc(C#Cc2cccc(NCCn3ccnc3C)c2)cc(C(=O)Nc2ccn(C)n2)c1,,
6 nM,COC[C@H](C)Oc1cc(C#Cc2cccc(NCCN3CCCC3)c2)cc(C(=O)Nc2ccn(C)n2)c1,51.4%,
